Experimental data as given in ChEMBL document CHEMBL1764968, “Structural simplification of bioactive natural products with multicomponent synthesis. 3. Fused uracil-containing heterocycles as novel topoisomerase-targeting agents” (2011).
Active and inactive are the calls of the source. The calls are words filed in the database; no cut-off is given here.

What was measured:
Jurkat = test: Cytotoxicity against human Jurkat cells after 72 hrs by MTT assay; type: functional
Outline: (§1)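 Cells plated 24 h in 96-well plates at 10,000–40,000 cells/mL depending on line. U373 grown in MEM, other lines in RPMI, both with 5% heat-inactivated FCS. Cells exposed to compounds (or none, control) for 72 h. MTT reduction to formazan read at 570 nm against 630 nm reference. Sextuplicate per condition.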

MCF7 = test: Cytotoxicity against human MCF7 cells after 72 hrs by MTT assay; type: functional; conditions: MCF7, 72 h; outline: as §1
A549 = test: Cytotoxicity against human A549 cells after 72 hrs by MTT assay; type: functional; conditions: A549, 72 h; outline: as §1
HeLa = test: Cytotoxicity against human HeLa cells after 72 hrs by MTT assay; type: functional; outline: as §1
LoVo = test: Cytotoxicity against human LoVo cells after 72 hrs by MTT assay; type: functional; outline: as §1
SK-MEL = test: Cytotoxicity against human SK-MEL cells after 72 hrs by MTT assay; type: functional; outline: as §1
PC-3 = test: Cytotoxicity against human PC3 cells after 72 hrs by MTT assay; type: functional; conditions: PC-3, 72 h; outline: as §1
[1] = Cytotoxicity against human U373 cells after 72 hrs by MTT assay; type: functional, U-373MG ATCC; conditions: U373 MG; outline: as §1
U-373MG ATCC = test: Cytostatic activity against human U373 cells assessed as morphological changes after 72 hrs by phase contrast microscopy; type: functional, cell-based
[2] = target: T1, DNA topoisomerase 1 (Homo sapiens) (UniProt P11387); test: Effect on human DNA topoisomerase 1-mediated supercoiled pGEM1 plasmid DNA cleavage complex stabilization at up to 100 uM by agarose gel electrophoresis
T1 sequence (whole entry): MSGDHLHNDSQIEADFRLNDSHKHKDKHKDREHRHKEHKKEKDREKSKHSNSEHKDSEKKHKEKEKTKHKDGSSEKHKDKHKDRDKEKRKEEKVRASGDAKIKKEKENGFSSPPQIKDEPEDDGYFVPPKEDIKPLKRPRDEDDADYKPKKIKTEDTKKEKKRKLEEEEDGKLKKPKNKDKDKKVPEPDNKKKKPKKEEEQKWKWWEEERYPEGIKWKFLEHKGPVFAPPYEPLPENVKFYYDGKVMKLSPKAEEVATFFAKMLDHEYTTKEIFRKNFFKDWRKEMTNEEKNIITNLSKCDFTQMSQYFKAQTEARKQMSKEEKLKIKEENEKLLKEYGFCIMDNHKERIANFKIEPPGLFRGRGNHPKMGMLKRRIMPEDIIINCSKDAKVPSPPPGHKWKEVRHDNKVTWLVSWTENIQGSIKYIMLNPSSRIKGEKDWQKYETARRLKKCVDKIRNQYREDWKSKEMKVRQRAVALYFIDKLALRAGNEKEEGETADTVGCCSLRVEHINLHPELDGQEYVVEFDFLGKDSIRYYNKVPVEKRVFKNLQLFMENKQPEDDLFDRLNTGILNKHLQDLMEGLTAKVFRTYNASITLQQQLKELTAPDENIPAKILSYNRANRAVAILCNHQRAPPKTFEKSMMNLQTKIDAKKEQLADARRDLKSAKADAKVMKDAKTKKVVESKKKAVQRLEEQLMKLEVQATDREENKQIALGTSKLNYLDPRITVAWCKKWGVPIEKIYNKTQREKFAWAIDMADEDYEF

Structure (SMILES)	GI50 (Jurkat) [µM]	GI50 (MCF7) [µM]	GI50 (A549) [µM]	GI50 (HeLa) [µM]	GI50 (LoVo) [µM]	GI50 (SK-MEL) [µM]	GI50 (PC-3) [µM]	GI50 [1] [µM]	Activity (U-373MG ATCC)	Activity [2]
O=C1C2=C(Nc3[nH]c(=O)[nH]c(=O)c3C2c2ccnc3ccccc23)c2ccccc21 (configuration not stated)	8.2	9.4	8.6	5.6						
CC(C)c1ccc(-c2c3c(nc4[nH]c(=O)[nH]c(=O)c24)-c2ccccc2C3=O)cc1	0.49	6.9	8.2	0.85						
O=C1c2ccccc2-c2nc3[nH]c(=O)[nH]c(=O)c3c(-c3ccc(Cl)cc3Cl)c21	0.81	7.4	7.8	0.89	2.9	3.5	2.8	4.2		
CCOc1ccc(C2C3=C(Nc4[nH]c(=O)[nH]c(=O)c42)c2ccccc2C3=O)cc1 (configuration not stated)	0.91	6.6	5.8	7.4						
COc1cc(C2C3=C(Nc4[nH]c(=O)[nH]c(=O)c42)c2ccccc2C3=O)cc(Br)c1OC (configuration not stated)	0.2	0.78	0.48	3.8	0.38	0.48	> 10	0.37		
COc1ccc(C2C3=C(Nc4[nH]c(=O)[nH]c(=O)c42)c2ccccc2C3=O)cc1 (configuration not stated)	0.87	3.6	9.2	6.9	2.2	4.8	3	4.1		
O=C1C2=C(Nc3[nH]c(=O)[nH]c(=O)c3C2c2ccc(F)c(Br)c2)c2ccccc21 (configuration not stated)	0.99	5.5	5.6	5.4						
O=C1c2ccccc2-c2nc3[nH]c(=O)[nH]c(=O)c3c(-c3ccc(F)cc3)c21	7.4	> 10	> 10	> 10	3.5	10	9	8.7		
O=C1c2ccccc2-c2nc3[nH]c(=O)[nH]c(=O)c3c(-c3ccc(OC(F)(F)F)cc3)c21	0.95	6.6	8	5.8						
O=C1C2=C(Nc3[nH]c(=O)[nH]c(=O)c3C2c2ccc(OC(F)(F)F)cc2)c2ccccc21 (configuration not stated)	0.96	5.8	5.7	5.6						
COc1ccc(-c2c3c(nc4[nH]c(=O)[nH]c(=O)c24)-c2ccccc2C3=O)cc1OC	0.22	0.75	0.83	0.53	0.44	0.47	> 10	0.6		
Cc1ccc(C2C3=C(Nc4[nH]c(=O)[nH]c(=O)c42)c2ccccc2C3=O)cc1 (configuration not stated)	5.6	7.6	5.9	8.6						
O=C1C2=C(Nc3[nH]c(=O)[nH]c(=O)c3C2c2ccc(Cl)cc2Cl)c2ccccc21 (configuration not stated)	0.76	7	7.4	0.95	1.4	3.9	2.4	4.2		
CCOc1ccc(-c2c3c(nc4[nH]c(=O)[nH]c(=O)c24)-c2ccccc2C3=O)cc1	0.76	5.6	6	5.3						
CC[C@@]1(O)C(=O)OCc2c1cc1n(c2=O)Cc2cc3ccccc3nc2-1 [CAMPTOTHECIN]	0.09	6	0.2	1.3	0.008	0.047	0.48	0.033		
O=C1C2=C(Nc3[nH]c(=O)[nH]c(=O)c3C2c2ccc(F)cc2)c2ccccc21 (configuration not stated)	> 10	> 10	> 10	> 10	4.6	10	4	5.6		
O=C1c2ccccc2-c2nc3[nH]c(=O)[nH]c(=O)c3c(-c3ccc(C(F)(F)F)cc3)c21	0.96	5.6	7.8	3.8						

Structure (SMILES)	GI50 (Jurkat) [µM]	GI50 (MCF7) [µM]	GI50 (A549) [µM]	GI50 (HeLa) [µM]	GI50 (LoVo) [µM]	GI50 (SK-MEL) [µM]	GI50 (PC-3) [µM]	GI50 [1] [µM]	Activity (U-373MG ATCC)	Activity [2]
O=C1C2=C(Nc3[nH]c(=O)[nH]c(=O)c3C2c2ccc(Cl)c(Cl)c2)c2ccccc21 (configuration not stated)	0.35	0.8	0.59	5.8	0.46	0.5	6.2	0.42		
O=C1C2=C(Nc3[nH]c(=O)[nH]c(=O)c3C2c2ccc(C(F)(F)F)cc2)c2ccccc21 (configuration not stated)	2.2	1.5	5.2	5.6						
Cc1ccc(C2C3=C(Nc4[nH]c(=O)[nH]c(=O)c42)c2ccccc2C3=O)cc1C (configuration not stated)	0.19	0.34	0.29	0.78	0.49	0.96	4.2	0.43	Active	inactive
COc1cc(-c2c3c(nc4[nH]c(=O)[nH]c(=O)c24)-c2ccccc2C3=O)cc(Br)c1OC	0.17	0.95	0.31	0.34	0.35	0.47	> 10	0.6		
O=C1c2ccccc2-c2nc3[nH]c(=O)[nH]c(=O)c3c(-c3ccc4c(c3)OCCO4)c21	5.5	8.5	7.5	8.8						
COc1ccc(C2C3=C(Nc4[nH]c(=O)[nH]c(=O)c42)c2ccccc2C3=O)c(OC)c1OC (configuration not stated)	0.49	0.48	0.54	0.35	0.22	0.4	> 10	0.26		
O=C1c2ccccc2-c2nc3[nH]c(=O)[nH]c(=O)c3cc21	> 10	> 10	> 10	> 10	9.5	10	> 10	7.5		
O=C1c2ccccc2-c2nc3[nH]c(=O)[nH]c(=O)c3c(-c3ccc(Cl)c(Cl)c3)c21	0.23	0.74	0.12	0.35	0.07	0.08	> 10	0.08		
CC(C)c1ccc(C2C3=C(Nc4[nH]c(=O)[nH]c(=O)c42)c2ccccc2C3=O)cc1 (configuration not stated)	0.96	9.1	> 10	5.8						
COc1ccc(-c2c3c(nc4[nH]c(=O)[nH]c(=O)c24)-c2ccccc2C3=O)c(OC)c1OC	0.47	0.47	0.26	0.31	0.35	0.43	0.9	0.36		
COc1ccc(-c2c3c(nc4[nH]c(=O)[nH]c(=O)c24)-c2ccccc2C3=O)cc1	0.96	2.4	> 10	5.5	0.87	4.7	0.88	2.4		
COc1ccc(C2C3=C(Nc4[nH]c(=O)[nH]c(=O)c42)c2ccccc2C3=O)cc1OC (configuration not stated)	0.4	0.69	4.8	0.6	0.8	0.86	> 10	0.7		
O=C1c2ccccc2-c2nc3[nH]c(=O)[nH]c(=O)c3c(-c3ccc(F)c(Br)c3)c21	0.98	5.5	2.8	5.6						
O=C1C2=C(Nc3[nH]c(=O)[nH]c(=O)c3C2c2ccc3c(c2)OCCO3)c2ccccc21 (configuration not stated)	6.9	8.4	7.8	5.4						
O=C1c2ccccc2-c2nc3[nH]c(=O)[nH]c(=O)c3c(-c3ccnc4ccccc34)c21	8.2	9.5	> 10	7.6						
Cc1ccc(-c2c3c(nc4[nH]c(=O)[nH]c(=O)c24)-c2ccccc2C3=O)cc1	1.1	6.4	5.8	6.4						
